Screening results: PubChem BioAssay, several laboratories
Hits are enriched below; roughly 3.3% of the tested compounds scored in any of these assays.
PMI act hi M6P: human PMI activators, high substrate, primary screen, biochemical, fluorescence intensity, near-saturating mannose 6-phosphate. activation factor at 20 µM. AID 1216, 2008. coupled PMI enzyme assay, resazurin fluorescence, 20 min; active compounds read high; 1 = untreated enzyme, 0 = substrate-free blank. actives 0.34% (n = 190,000);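 active means activation factor of 2 or more at 20 µM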
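assay system = human phosphomannose isomerase with PGI, G6PDH, diaphorase coupling enzymes | quantity = 15 ng/mL PMI | incubation = enzyme reaction with compound 20 min at room temperature | medium = HEPES pH 7.4 buffer with MgCl2 and Tween-20 | compound dosing = one concentration, 20 µM, in 1% DMSO | measured by = Diaphorase-driven resazurin-to-resorufin fluorescence, excitation 544, emission 590 nm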
Cl transport mod: KCC2 cotransporter modulators, thallium flux, primary screen, cell-based, HEK293 KCC2, FluoZin-2 fluorescence, MLSMR; Solute carrier family 12 member 5 (Homo sapiens), Q9H2X9; KCC2 cells, thallium flux FluoZin-2 fluorescence; B-score of Tl+ flux slope (higher = more flux/activation; lower = inhibition) at 10 µM; actives 2.2% (n = 190,000);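 active means thallium flux slope and its plate-corrected score both differing from the plate sample mean at a set confidence after two filtering rounds, in either direction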;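 further: slope of fluorescence scaled to starting intensity during 10 to 20 s after thallium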
ROMK primary: ROMK potassium channel modulators, primary screen, cell-based, thallium flux, MLSMR library. ATP-sensitive inward rectifier potassium channel 1 (Homo sapiens), P48048. Tet-inducible ROMK, thallium flux fluorescence; actives lie on both sides. B-score at 10 µM. actives 2% (n = 130,000);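 active means signal ratio slope over the read window, or its plate-corrected B-score, at least 3 SD from the plate mean, either direction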;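 further: B-score of the F/F0 ratio slope over 7 to 12 s after thallium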
Target sequence (P48048 whole entry, looked up): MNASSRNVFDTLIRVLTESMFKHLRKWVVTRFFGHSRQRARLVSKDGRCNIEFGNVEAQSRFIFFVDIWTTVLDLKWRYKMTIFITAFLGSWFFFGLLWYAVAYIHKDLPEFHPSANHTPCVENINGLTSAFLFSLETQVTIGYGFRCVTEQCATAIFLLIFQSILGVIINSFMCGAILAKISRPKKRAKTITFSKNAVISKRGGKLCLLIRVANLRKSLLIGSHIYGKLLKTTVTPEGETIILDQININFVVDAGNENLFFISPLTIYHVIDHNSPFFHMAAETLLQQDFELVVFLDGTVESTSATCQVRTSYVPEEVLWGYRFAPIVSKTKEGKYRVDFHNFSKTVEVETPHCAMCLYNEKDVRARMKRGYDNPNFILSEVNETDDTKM
ABCB1 inh: ABCB1 efflux pump inhibitors, primary screen, cell-based, multiplex, flow cytometry, ABCG2 counter-screen; CCRF-Adr cells, JC-1 efflux; inhibition, % at 6.6 µM; actives 0.067% (n = 190,000); in the data active means inhibition above about 40%;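 further: 0% = vehicle and 100% = reference inhibitor; higher value means more JC-1 retained so stronger ABCB1 efflux block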
PMI activator: activators of human PMI, primary screen, biochemical, fluorescence intensity, near-Km mannose 6-phosphate | purified human PMI, coupled resazurin fluorescence, 20 min; active compounds read high; 1 = vehicle control, 0 substrate-free wells | activation factor at 20 µM | actives 0.005% (n = 190,000) | AID 1214, 2008;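 active means activation factor of 2 or more at 20 µM, relative to plate controls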
ABCG2 block: ABCG2 efflux pump inhibitors, primary screen, multiplex with ABCB1, IgMXP3 cells, flow cytometry. Broad substrate specificity ATP-binding cassette transporter ABCG2 (Homo sapiens), Q9UNQ0. JC-1 efflux. inhibition, % at 6.6 µM. actives 0.1% (n = 190,000);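 active means inhibition above 80%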;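 further: 0% = DMSO and 100% = nicardipine control wells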
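Test system: ABCG2 IgMXP3 and barcoded ABCB1 CCRF-Adr cell mix; Schedule: cells with compound and JC-1, 10 min at 25 °C, rotating, no wash; Technique: flow cytometry of retained JC-1 fluorescence; Measure: % inhibition of efflux relative to nicardipine and DMSO; Controls: nicardipine high and DMSO low controls.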
ABCB1 single pt: ABCB1 efflux pump inhibitors, confirmation, cell-based, single point, ABCG2 counter-screen; actives 7% (n = 270); inhibition, % at 6.6 µM; shares compounds with ABCG2 block; CCRF-Adr cells, JC-1 efflux, flow cytometry;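 active means inhibition of pump activity above 50%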;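 further: 0% = DMSO and 100% = nicardipine full pump inhibition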
ABCG2 single pt: ABCG2 efflux pump inhibitors, confirmation, single point, IgMXP3 cells, ABCB1 counter-screen paired; shares compounds with ABCG2 block; AID 1453, 2008; actives 6% (n = 270); JC-1 efflux, flow cytometry; inhibition, % at 6.6 µM;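 active means inhibition above 50%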;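 further: 0% = DMSO wells and 100% = nicardipine pump inhibitor wells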
IgMXP3 autofluor: compound autofluorescence in ABCG2-expressing IgMXP3 cells, confirmation, artefact control for ABC transporter inhibitor project, cell-based, 488/530 nm, flow cytometry. fluorescence at 6.6 µM. actives 30% (n = 270). shares compounds with ABCG2 block. compound autofluorescence 488/530 nm; active compounds read high. AID 1480, 2009;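 active means fluorescence in ABCG2-expressing cells above the plate's control-well mean plus 3 SD, cut at about 15 in these data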;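 further: median cell fluorescence with compound minus that of DMSO-treated control cells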
CCRF autofluor: compound autofluorescence in ABCB1-expressing CCRF-Adr cells, confirmation, artefact control for ABC transporter inhibitor project, cell-based, 488/530 nm, flow cytometry | shares compounds with ABCG2 block | compound autofluorescence 488/530 nm; active compounds read high | fluorescence at 6.6 µM | actives 30% (n = 270);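 active means fluorescence beyond the plate control mean plus 3 SD, with a fluorescence-to-maximum score over 2, cut at about 25 in these data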
* hit, by the source's call; i = inactive; / = no result shown; + = active, no number.

SMILES | PMI act hi M6P | Cl transport mod | ROMK primary | ABCB1 inh | PMI activator | ABCG2 block | ABCB1 single pt | ABCG2 single pt | IgMXP3 autofluor | CCRF autofluor
C[n+]1cccc2c(Br)ccc([O-])c21 | / | -0.069 | / | / | / | / | / | / | / | /
CNc1nc2cc([N+](=O)[O-])c([N+](=O)[O-])cc2nc1NC | 1 | -0.58 | / | 0 | 1 | 124* | 48 | 69* | 21* | 30*
CCc1ccccc1OCC(=O)Nc1nc(-c2cccnc2)cs1 | 1.1 | 0.43 | 0.15 | 1 | 1.1 | 3 | / | / | / | /
CC(C)Sc1nc2sc3c(c2c2nnc(SCC(=O)NCc4ccco4)n12)CCCC3 | 1.1 | 0.83 | / | 1 | 1 | 8 | / | / | / | /
COc1ccc(C(=O)Cn2nc(CNc3ccc(Br)cc3)[n+]3c2CCCCC3)cc1 | 0.9 | 0.14 | -2.5 | 0 | 0.9 | 0 | / | / | / | /
C=CCN(CC=C)C(=O)c1ccc(OC2CCN(Cc3ccccn3)CC2)cc1 | 1.1 | 0.89 | 0.69 | 1 | 1 | 2 | / | / | / | /
Cc1nnc(NN2CCOCC2)[nH]c1=O | 0.8 | -0.036 | 0.23 | 0 | 0.9 | 1 | / | / | / | /
CC(C)n1c(O)c(N=NC(=O)Cn2ccc(C(F)(F)F)n2)c2ccccc21 | 0.9 | 0.69 | / | 1 | 0.8 | 89* | 16 | 17 | 2.9 | 28*
Cc1c(C(=O)Nc2cccc(Cl)c2)c2ccccn2c1CCc1ccncc1 | 1 | -0.15 | / | 66* | 1 | 99* | 56* | 42 | -1.5 | -3.7
CCC(=O)Nc1nc(-c2ccc3c(c2)OCCO3)cs1 | 0.9 | / | / | -2 | 0.9 | 0 | / | / | / | /
Cc1cc(S(=O)(=O)N2CCCC(C(=O)Nc3ccc(C(=O)O)cc3)C2)ccc1Cl (centres undefined) | 1 | 0.7 | -0.033 | 0 | 1 | 0 | / | / | / | /
CCC(C(=O)Nc1sc(C(N)=O)c(C)c1C(=O)OC)c1ccccc1 (centres undefined) | 1 | -1.6 | 0.3 | -1 | 0.9 | 8 | / | / | / | /
CCOC(=O)c1cn2nc(-c3ccc(OC)cc3)cc2nc1C1CCN(C(=O)OC(C)(C)C)CC1 | 0.8 | 0.091 | / | 51* | 0.8 | 27 | 45 | 15 | 0.41 | -1.2
O=C(c1ccco1)N1CCN(c2nc(C(F)(F)F)nc3c2nnn3Cc2ccccc2)CC1 | 0.8 | 0.17 | / | 15 | 0.9 | 64 | 23 | 27 | 73* | 37*
CN(C)c1ccc(/C=C2\N=C(c3ccc(Cl)c([N+](=O)[O-])c3)NC2=O)cc1 | 0.9 | -1.8 | -1.1 | 83* | 1 | 83* | 4 | 5 | 75* | 94*
O=C1CNC(=O)/C(=C/c2cccs2)N1 | 0.7 | / | -0.78 | 1 | 0.8 | 5 | / | / | / | /
Cc1ccccc1C(=O)N/N=C1/SCC(=O)N1Cc1ccccc1 | 1 | 1.3 | 0.034 | 0 | 1 | -1 | / | / | / | /
CC1(c2ccc(O)cc2)NC(=O)N(c2ccccc2)N1 (centres undefined) | 1 | -0.049 | -0.68 | 1 | 1.1 | 2 | / | / | / | /
O=C(Nc1ccccc1N1CCCCC1)c1ccco1 | 1 | -0.34 | / | 1 | 1.1 | 6 | / | / | / | /
CCN(CC)c1ccc(/C=c2/sc3nnc(-c4ccccc4C)n3c2=O)cc1 | 1 | i | / | 77* | 1.1 | 64 | 25 | 13 | 139* | 249*
O=C1NC(CCc2ccccc2)C(=O)N1Cc1cccc2ccccc12 (centres undefined) | 1 | 1.5 | / | 90* | 0.9 | 159* | 0 | -1 | -0.29 | -2.7
C/C(=N\NC(=O)COc1cc(C)cc(C)c1)c1ccc(N2CCOCC2)cc1 | 0.9 | -0.49 | / | 0 | 0.9 | 92* | 1 | 42 | -2.2 | -4.6
COc1ccc(CCNC(=O)COC(=O)/C=C/c2ccc(OC)c(OC)c2)cc1 | 1 | -0.18 | / | 0 | 0.9 | 89* | 1 | 56* | -2.1 | -3.8
O=[N+]([O-])c1cc(Cl)ccc1NCCNS(=O)(=O)c1ccccc1 | 0.9 | -0.44 | / | 3 | 0.8 | 119* | 7 | 18 | 2.3 | 32*
Cc1c(C#N)c(NC(=O)CCl)n(Cc2ccc(F)cc2)c1C | 1.1 | 0.88 | 0.08 | 45* | 1.1 | 12 | 1 | 1 | 4.9 | 8.6
SMILES | PMI act hi M6P | Cl transport mod | ROMK primary | ABCB1 inh | PMI activator | ABCG2 block | ABCB1 single pt | ABCG2 single pt | IgMXP3 autofluor | CCRF autofluor
CCCCCn1c(CN2CCN(Cc3ccccc3)CC2)nc2c1c(=O)n(C)c(=O)n2C | 1 | 0.57 | -0.65 | 57* | 1.1 | 28 | 23 | 14 | 0.81 | -2.4
Cc1cc(C)nc(N2CCCC(C(=O)NCc3ccccc3)C2)n1 (centres undefined) | 1.3 | -0.47 | 0.18 | 0 | 1.2 | -1 | / | / | / | /
COc1cc(CC(=O)OCC(=O)Nc2cc([N+](=O)[O-])ccc2Cl)cc(OC)c1OC | 1.1 | -0.24 | / | 3 | 1 | 81* | 3 | 41 | 21* | -1.6
CC(=O)Nc1ccc(OCC(O)CN2C(C)CCCC2C)cc1 (centres undefined) | 1.1 | 0.038 | -1.4 | 0 | 1.1 | 0 | / | / | / | /
CCN(CC)c1ccc(/C=C2/C(=O)c3ccc(C(=O)O)cc3C2=O)cc1 | 0.8 | 0.54 | / | 140* | 0.8 | + | -46 | -162 | 251* | 169*
COc1cc2c(cc1OC)C1C(C(=O)Nc3ccccc3N3CCN(C)CC3)c3ccccc3C(=O)N1CC2 (centres undefined) | 1 | 0.94 | 0.096 | 2 | 1.1 | 6 | / | / | / | /
COCCOC(=O)c1c(NC(=O)CN2CCOCC2)sc(C(N)=O)c1C | 1 | -0.48 | / | 0 | 0.9 | 4 | / | / | / | /
CN(C)c1ccc(P(=O)(Nc2cccc(C(F)(F)F)c2)N2CCOCC2)c(NC(=O)c2cccs2)c1 (centres undefined) | 0.8 | -0.26 | -0.65 | 51* | 0.8 | 19 | 75* | 26 | -2.2 | -4.6
